Results reported in ChEMBL document CHEMBL1149024, “Naturally occurring antiacne agents” (1994).
Converted amounts (≈) assume the structure as drawn. The source made the active and inactive calls. No cut-off for these calls is given here.

What was measured:
Cutibacterium acnes [1] = assay: Antimicrobial activity Propionibacterium acnes ATCC 11827 after 2 days by broth dilution method; format: functional
In short: (§1)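 Serial twofold dilutions in DMF; 30 µl of each added to 3 ml NYG broth (0.8% nutrient broth, 0.5% yeast extract, 0.1% glucose), then inoculated with 30 µl of a two-day-old culture. Incubated 2 days at 37°; growth read as turbidity (OD 660 nm). MIC is the lowest concentration giving complete growth inhibition, determined at least twice.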

Cutibacterium acnes [2] = assay: Antimicrobial activity at lag growth phase of Propionibacterium acnes ATCC 11827 assessed as log units reduction in CFU/ml at 25 ug/ml after 48 hrs by time-kill curve method; format: functional
In short: (§2)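 A 30 µl aliquot of two-day-old culture went into 3 ml NYG broth (initial inoculum 1 × 10^6 to 5 × 10^6 CFU/ml). Compound, dissolved in DMF, was added at set times after incubation began. Viable counts were taken 24 and 48 h after addition from serial 10-fold dilutions plated on Actinomyces agar, incubated anaerobically 3 days at 37°.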

Cutibacterium acnes [3] = assay: Antimicrobial activity at exponential growth phase of Propionibacterium acnes ATCC 11827 assessed as log units reduction in CFU/ml at 1.56 ug/ml after 48 hrs by time-kill curve method; format: functional, organism-based
In short: (§3)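 Growth-phase time-kill: P. acnes ATCC 11827 was grown in NYG broth from a 1 × 10^6 to 5 × 10^6 CFU/ml inoculum. The compound (DMF stock) was added after 0, 8 or 32 h of incubation. Viable counts were taken 24 and 48 h after addition by serial 10-fold dilution plating on Actinomyces agar, incubated anaerobically at 37° for 3 days. Reduction is expressed as log CFU/ml.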

Cutibacterium acnes [4] = assay: Antimicrobial activity Propionibacterium acnes ATCC 11827 at 1.56 ug/ml after 3 days by time-kill curve method; format: functional, organism-based
In short: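 P. acnes ATCC 11827, from a two-day-old culture, was inoculated into NYG broth (0.8% nutrient broth, 0.5% yeast extract, 0.1% glucose) containing the compound predissolved in DMF. Initial inoculum was 1 × 10^6 to 5 × 10^6 CFU/ml. Viable counts were taken at 8, 24 and 48 h from serial 10-fold dilutions on Actinomyces agar, incubated anaerobically at 37° for 3 days.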

Cutibacterium acnes [5] = assay: Antimicrobial activity at exponential growth phase of Propionibacterium acnes ATCC 11827 assessed as log units reduction in CFU/ml at 6.25 ug/ml after 48 hrs by time-kill curve method; format: functional, organism-based; in short: as §3
Cutibacterium acnes [6] = assay: Antimicrobial activity at exponential growth phase of Propionibacterium acnes ATCC 11827 assessed as log units reduction in CFU/ml at 25 ug/ml after 48 hrs by time-kill curve method; format: functional, organism-based; in short: as §2
Cutibacterium acnes [7] = assay: Antimicrobial activity Propionibacterium acnes ATCC 11827 after 2 days by twofold dilution method in presence of 1000 units of lipase; format: functional; details: ATCC 11827, 48 h
Cutibacterium acnes [8] = assay: Antimicrobial activity Propionibacterium acnes ATCC 11827 up to 200 ug/ml after 2 days by broth dilution method; format: functional, organism-based; in short: as §1
[9] = Cutibacterium acnes, ATCC 11827, 48 h
[10] = Cutibacterium acnes, ATCC 11827, 48 h, read-out: MIC

SMILES | MIC (Cutibacterium acnes [1]; [10]) [µg/mL] | also measured
CCCCCCCCCCCCCCCO | 0.78 (≈ 3.41 µM) | MBC (Cutibacterium acnes [1]; [9]): 1.56 µg/mL (≈ 6.83 µM); Activity (Cutibacterium acnes [2]): >2; Activity (Cutibacterium acnes [3]): inactive; Activity (Cutibacterium acnes [4]): Active; Activity (Cutibacterium acnes [5]): inactive; Activity (Cutibacterium acnes [6]): Active
CCCCCCCCCCCCCCCCCO | > 800 | 
CCCCCCCCc1cccc(O)c1C(=O)O | 3.13 (≈ 12.5 µM) | 
CCCCCCCCCCc1cccc(O)c1C(=O)O | 1.56 (≈ 5.6 µM) | 
CCCCCCCCCCC(C)O (centres undefined) | 12.5 (≈ 67.1 µM) | 
CCCCCCCCCCCCCCC(C)O (centres undefined) | 0.78 (≈ 3.22 µM) | 
CCCCCCCCCCCCC(C)O (centres undefined) | 3.13 (≈ 14.6 µM) | 
CCC/C=C\C/C=C\CCCCCCCc1cccc(O)c1C(=O)O | 0.78 (≈ 2.26 µM) | 
CCCCCCCCCCCCc1cccc(O)c1C(=O)O | 0.39 (≈ 1.27 µM) | 
CCCCCCCCCCCCCCCCCCCCc1cccc(O)c1C(=O)O | > 800 | 
CCCCCCC(O)CC (centres undefined) | 200 (≈ 1390 µM) | 
CCCCCc1cccc(O)c1C(=O)O | 100 (≈ 480 µM) | 
Cc1cccc(O)c1C(=O)O | 200 (≈ 1310 µM) | 
CCCCCCC(C)O (centres undefined) | 800 (≈ 6140 µM) | 
CCCCCCCCCCCCCCCCC(C)O (centres undefined) | > 800 | 
C=C1[C@H]2CC[C@H](C2)C1(C)C | 25 (≈ 184 µM) | 
CCCCCCCCCCCCCCCCCCCCO [1-EICOSANOL] | > 800 | 
CCCCCCCO [1-HEPTANOL] | 400 (≈ 3440 µM) | MBC (Cutibacterium acnes [1]; [9]): 800 µg/mL (≈ 6880 µM)
CCCCCCO [1-HEXANOL] | > 800 | 
CCCCCC(C)O (centres undefined) [2-HEPTANOL] | 800 (≈ 6880 µM) | 
CCCCC(C)O (centres undefined) [2-HEXANOL] | 800 (≈ 7830 µM) | 
CCCCCCCC(C)O (centres undefined) [2-NONANOL] | 400 (≈ 2770 µM) | 
CCCCC(O)CC (centres undefined) [3-HEPTANOL] | 800 (≈ 6880 µM) | 
CCCCCC(O)CC (centres undefined) [3-OCTANOL] | 400 (≈ 3070 µM) | 
CC1=C[C@@H]2C(=C(C)CC[C@H]2C(C)C)CC1 [(+)-DELTA-CADINENE] | 3.13 (≈ 15.3 µM) | 
C=C1[C@@H]2CC[C@@H](C2)C1(C)C [(-)-CAMPHENE] | 25 (≈ 184 µM) | 

SMILES | MIC (Cutibacterium acnes [1]; [10]) [µg/mL] | also measured
CC(C)C1=CC2=CC[C@@H]3[C@](C)(CCC[C@@]3(C)C(=O)O)[C@H]2CC1 [ABIETIC ACID] | 25 (≈ 82.7 µM) | 
C/C1=C\CC/C(C)=C/CC(C)(C)/C=C/C1 [ALPHA-HUMULONE] | 3.13 (≈ 15.3 µM) | 
CC1=CCC2CC1C2(C)C (stereo not drawn) [ALPHA-PINENE] | 25 (≈ 184 µM) | 
CC1=CC[C@@H](C(C)(C)O)CC1 [ALPHA-TERPINEOL] | 100 (≈ 648 µM) | 
C=CC/C=C\C/C=C\CCCCCCCc1cccc(O)c1C(=O)O [ANACARDIC ACID] | 0.78 (≈ 2.28 µM) | 
CCCCCCCCCCCCCCCc1cccc(O)c1C(=O)O [ANACARDIC ACID] | 0.78 (≈ 2.24 µM) | MIC (Cutibacterium acnes [1]): 0.78 µg/mL (≈ 2.24 µM)
C/C=C/c1ccc(OC)cc1 [ANETHOLE] | 100 (≈ 675 µM) | 
C=C1CC/C=C(\C)CC[C@@H]2[C@@H]1CC2(C)C [BETA-CARYOPHYLLENE] | 6.25 (≈ 30.6 µM) | 
C=C1CCC2CC1C2(C)C (stereo not drawn) [BETA-PINENE] | 100 (≈ 734 µM) | 
CC[C@H](CC[C@@H](C)[C@H]1CC[C@H]2[C@@H]3CC=C4C[C@@H](O)CC[C@]4(C)[C@H]3CC[C@]12C)C(C)C [BETA-SITOSTEROL] | > 800 | 
CC1(C)C2CCC1(C)C(O)C2 (centres undefined) [BORNEOL] | 200 (≈ 1300 µM) | 
Cn1c(=O)c2c(ncn2C)n(C)c1=O [CAFFEINE] | > 400 | 
CC12CCC(CC1=O)C2(C)C (centres undefined) [CAMPHOR] | 200 (≈ 1310 µM) | 
CC1=CCC2C(C1)C2(C)C (centres undefined) [CARENE] | 50 (≈ 367 µM) | 
CCCCCCCCCCCCCCCCCCO [CETOSTEARYL ALCOHOL] | > 800 | 
CCCCCCCCCCCCCCCCO [CETYL ALCOHOL] | 0.78 (≈ 3.22 µM) | MBC (Cutibacterium acnes [1]; [9]): 1.56 µg/mL (≈ 6.43 µM)
CC(C)CCC[C@@H](C)[C@H]1CC[C@H]2[C@@H]3CC=C4C[C@@H](O)CC[C@]4(C)[C@H]3CC[C@]12C [CHOLESTEROL] | > 800 | 
CC(C)=CCC/C(C)=C/[C@H](O)C/C(C)=C/CC/C(C)=C/CO [CRINITOL] | 25 (≈ 81.6 µM) | 
C=C(C)[C@H]1CC=C(C)CC1 [D-LIMONENE] | 50 (≈ 367 µM) | 
CCCCCCCCC(C)O (centres undefined) [DECAN-2-OL] | 100 (≈ 632 µM) | 
CCCCCCCCCCO [DECANOL] | 25 (≈ 158 µM) | MBC (Cutibacterium acnes [1]; [9]): 50 µg/mL (≈ 316 µM)
CCCCCCCCCCCC(=O)O [DODECANOATE] | 50 (≈ 250 µM) | 
CCCCCCCCCCCCO [DODECANOL] | 3.13 (≈ 16.8 µM) | MBC (Cutibacterium acnes [1]; [9]): 6.25 µg/mL (≈ 33.5 µM)
C=CCc1ccc(O)c(OC)c1 [EUGENOL] | 50 (≈ 304 µM) | 
CC(C)=CCC/C(C)=C/CC/C(C)=C/CO [FARNESOL] | 6.25 (≈ 28.1 µM) | 
CC(C)=CCC/C(C)=C/CO [GERANIOL] | 400 (≈ 2590 µM) | 

SMILES | MIC (Cutibacterium acnes [1]; [10]) [µg/mL] | also measured
CCCCCC/C=C\CCCCCCCc1cccc(O)c1C(=O)O [GINGKOLIC ACID] | 0.78 (≈ 2.25 µM) | 
CCCC(O)CC (centres undefined) [HEXAN-3-OL] | > 800 | 
CC(C)c1cccc(=O)c(O)c1 [HINOKITIOL] | 12.5 (≈ 76.1 µM) | 
c1ccc2[nH]ccc2c1 [INDOLE] | 200 (≈ 1710 µM) | 
C/C=C/c1ccc2c(c1)OCO2 [ISOSAFROLE] | 200 (≈ 1230 µM) | 
C=CC(C)(O)CCC=C(C)C (centres undefined) [LINALOOL] | 200 (≈ 1300 µM) | 
C=C1[C@H]2CC[C@@H]3[C@H]2C(C)(C)CCC[C@]13C [LONGIFORENE] | 6.25 (≈ 30.6 µM) | 
CC1CCC(C(C)C)C(O)C1 (centres undefined) [MENTHOL] | 400 (≈ 2560 µM) | 
C=CCc1ccc(OC)c(OC)c1 [METHYLEUGENOL] | 200 (≈ 1120 µM) | 
CCCCCCCCCCCCCCO [MYRISTYL ALCOHOL] | 1.56 (≈ 7.28 µM) | MBC (Cutibacterium acnes [1]; [9]): 1.56 µg/mL (≈ 7.28 µM)
CC(C)c1oc(=O)cc2c1[C@@H](O)[C@H]1OC(=O)[C@@]3(C)[C@@H](O)[C@H]4O[C@H]4[C@@]2(C)[C@@H]13 [NAGILACTONE C] | > 800 | 
CC(C)[C@H]1OC(=O)C=C2C13O[C@@H]3[C@H]1OC(=O)[C@@]3(C)[C@@H](O)CC[C@@]2(C)[C@@H]13 (some centres undefined) [NAGILACTONE E] | > 800 | 
C=CC(C)(O)CC/C=C(\C)CCC=C(C)C (centres undefined) [NEROLIDOL] | 25 (≈ 112 µM) | 
CCCCCCCCCO [NONANOL] | 100 (≈ 693 µM) | MBC (Cutibacterium acnes [1]; [9]): 200 µg/mL (≈ 1390 µM)
CCCCCCCCO [OCTANOL] | 200 (≈ 1540 µM) | 
CCCCCCCCCCCCCCCOC(=O)CCCCCCCCCCC [PENTADECANYLDODECANOATE] |  | MIC (Cutibacterium acnes [7]): 1.56 µg/mL; Activity (Cutibacterium acnes [8]): inactive
CC1(C)CCC[C@]2(C)[C@@H](C=O)C(C=O)=CC[C@@H]12 [POLYGODIAL] | 25 (≈ 107 µM) | 
C=CCc1ccc2c(c1)OCO2 [SAFROLE] | 50 (≈ 308 µM) | 
O=C(O)c1ccccc1O [SALICYLIC ACID] | 400 (≈ 2900 µM) | 
CC1=CCC(O)(C(C)C)CC1 (centres undefined) [TERPINEOL] | 800 (≈ 5190 µM) | 
CC1=CCC(=C(C)C)CC1 [TERPINOLENE] | 50 (≈ 367 µM) | 
Cc1ccc(C(C)C)c(O)c1 [THYMOL] | 200 (≈ 1330 µM) | 
CC(C)c1c(O)ccc2c1CC[C@H]1C(C)(C)CCC[C@]21C [TOTAROL] | 0.39 (≈ 1.36 µM) | 
C/C=C/c1cc(OC)c(OC)cc1OC [TRANS-ASARONE] | 100 (≈ 480 µM) | 
CCCCCCCCCCCCCO [TRIDECAN-1-OL] | 1.56 (≈ 7.79 µM) | MBC (Cutibacterium acnes [1]; [9]): 3.13 µg/mL (≈ 15.6 µM)
CCCCCCCCCCCO [UNDECANOL] | 12.5 (≈ 72.5 µM) | MBC (Cutibacterium acnes [1]; [9]): 25 µg/mL (≈ 145 µM)
